Assay results reported in ChEMBL document CHEMBL1123217, “Molecular design toward biologically significant compounds based on platelet activating factor: a highly selective agonist as a potential antihypertensive agent” (1986).

Assays:
[1] = system: Rattus norvegicus; assay: Antihypertensive activity using C16-PAF in rat at a doses ranging from 1-10 nmol/kg iv; format: functional
Outline: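 Male Wistar rats (350-430 g, 3-6 per group) under sodium pentobarbital anesthesia (60 mg/kg). Arterial pressure was recorded through a femoral artery catheter. Doses were given iv through a vena cava catheter once readings were stable. Pressure and heart rate were followed every 5 min for 40 min. Falls were expressed relative to C16-PAF given at 1-10 nmol/kg iv.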

[2] = species on record: Oryctolagus cuniculus; assay: Relative activity against platelet aggregation in [14C]5-HT preloaded rabbit platelet for 2 mins; format: functional
Outline: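 Rabbit platelets preloaded with [14C]serotonin were incubated with a range of analogue amounts for 2 min at 20 °C, and [14C]serotonin release was measured. Activity was expressed relative to the ED50 of C16-PAF.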

[3] = Ratio of antihypertension to platelet activation
[4] = system: Rattus norvegicus; assay: Hypotensive activity in spontaneously hypertensive rat expressed as decrease in systolic BP at 0.1 mg/kg, po; format: functional
Outline: (§1)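 Male SHR aged 18-20 weeks, fasted 24 h with free access to water, dosed orally. Systolic pressure was measured indirectly by tail cuff, with heart rate recorded at the same time. The fall in mmHg was read 3 h after dosing, with 4-5 animals per dose, reported as mean ±.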

[5] = system: Rattus norvegicus; assay: Hypotensive activity in spontaneously hypertensive rat expressed as decrease in systolic BP at 1 mg/kg, po; format: functional; outline: as §1
[6] = system: Rattus norvegicus; assay: Hypotensive activity in spontaneously hypertensive rat expressed as decrease in systolic BP at 0.3mg/kg, po; format: functional
Outline: (§2)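 Male SHR (18-20 weeks old), food withdrawn 24 h beforehand with free access to water; compound given orally; systolic blood pressure in the tail artery read indirectly by tail-cuff, heart rate recorded simultaneously; decrease in systolic pressure (mmHg) taken 3 h after dosing; n = 4-5 animals per dose.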

[7] = system: Rattus norvegicus; assay: Hypotensive activity in spontaneously hypertensive rat expressed as decrease in systolic BP at 25 mg/kg, po; format: functional; outline: as §2
[8] = system: Rattus norvegicus; assay: Hypotensive activity in spontaneously hypertensive rat expressed as decrease in systolic BP at 3 mg/kg, po; format: functional; outline: as §2

Row | Compound | Relative activity [1] | Relative activity [2] | Ratio [3] | other results
1 | CCCCCCCCCCCCCCCCOCC(C)(COP(=O)([O-])OCC[N+](C)(C)C)OC(C)=O (stereo unspecified) | 0.0001 |  |  | 
2 | CCCCCCCCCCCCCCCCOCC(OC(C)=O)C(C)OP(=O)([O-])OCC[N+](C)(C)C (single isomer, unassigned) | 0.001 | 0.00055 | 1.82 | 
3 | CCCCCCCCCCCCCCCCOC(C)C(COP(=O)([O-])OCC[N+](C)(C)C)OC(C)=O (single isomer, unassigned; enantiomer 2) | 0.0002 |  |  | 
4 | CCCCCCCCCCCCCCCCOC(C)C(COP(=O)([O-])OCC[N+](C)(C)C)OC(C)=O (single isomer, unassigned; enantiomer 3) | 0.0001 | 0.00056 | 0.18 | 
5 | CCCCCCCCCCCCCCCCOCC(OC(C)=O)C(C)OP(=O)([O-])OCC[N+](C)(C)C (stereo in doubt) | 0.0002 |  |  | 
6 | CCCCCCCCCCCCCCCCOC(C)C(COP(=O)([O-])OCC[N+](C)(C)C)OC(C)=O (stereo in doubt; 2) | 0.059 | 0.0087 | 6.78 | Decrease [4]: 35 mmHg; Decrease [5]: 69 mmHg
7 | CCCCCCCCCCCCCCCCOC(C)C(COP(=O)([O-])OCC[N+](C)(C)C)OC(C)=O (stereo in doubt; 3) | 0.00033 |  |  | 
8 | CCCCCCCCCCCCCCCCOCC(OC(C)=O)C(C)OP(=O)([O-])OCC[N+](C)(C)C (stereo in doubt; 5) | 0.002 |  | 3.64 | 
9 | CCCCCCCCCCCCCCCCOCC(OC(C)=O)C(C)OP(=O)([O-])OCC[N+](C)(C)C (stereo in doubt; 6) | 0.0014 | 0.00089 | 1.57 | 
10 | CCCCCCCCCCCCCCCCOCC(COP(=O)([O-])OCC[N+](C)(C)C)OC(C)=O (stereo unspecified) [PLATELET ACTIVATING FACTOR] | 1 | 1 | 1 | Decrease [6]: 4 mmHg; Decrease [7]: 53 mmHg; Decrease [8]: 5 mmHg
